Converted amounts (≈) assume the structure as drawn.
Tests used:
Assay type in all cases: functional
Staphylococcus aureus [1] = assay: Minimum inhibitory concentration tested against Staphylococcus aureus 1199-3 strain
In short: (§1)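 MICs against S. aureus strains were read in µg/mL from a dilution series. Stated error for each MIC is ± one dilution.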

Staphylococcus aureus [2] = assay: Minimum inhibitory concentration tested against Staphylococcus aureus 1199B strain; in short: as §1
Staphylococcus aureus [3] = assay: Minimum inhibitory concentration tested against methicillin resistant Staphylococcus aureus 494 strain (MRSA 494)
In short: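 MIC in µg/mL against drug-resistant S. aureus strains; error stated as ± one dilution.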

Staphylococcus aureus [4] = assay: Minimum inhibitory concentration tested against vancomycin-insensitive SA (GISA 992 strain); in short: as §1
Staphylococcus aureus [5] = assay: Minimum inhibitory concentration tested against Staphylococcus aureus 1199 strain; in short: as §1

Compound | MIC (Staphylococcus aureus [1]) [µg/mL] | MIC (Staphylococcus aureus [2]) [µg/mL] | MIC (Staphylococcus aureus [3]) [µg/mL] | MIC (Staphylococcus aureus [4]) [µg/mL] | MIC (Staphylococcus aureus [5]) [µg/mL]
CCn1cc(C(=O)O)c(=O)c2cnc(N3CCN(Cc4ccc(CN5CCN(c6cc7c(cc6F)c(=O)c(C(=O)O)cn7C6CC6)CC5)cc4)CC3)nc21 | < 0.03 | < 0.03 | 0.125 (≈ 0.17 µM) | 2 (≈ 2.71 µM) | < 0.03
O=C(O)c1cn(C2CC2)c2cc(N3CCN(Cc4ccc(CN5CCN(c6cc7c(cc6F)c(=O)c(C(=O)O)cn7C6CC6)CC5)cc4)CC3)c(F)cc2c1=O | 0.125 (≈ 0.163 µM) | 0.125 (≈ 0.163 µM) | 0.125 (≈ 0.163 µM) | 4 (≈ 5.23 µM) | 0.125 (≈ 0.163 µM)
O=C(O)c1cn(C2CC2)c2cc(N3CCN(Cc4cccc(CN5CCN(c6cc7c(cc6F)c(=O)c(C(=O)O)cn7C6CC6)CC5)c4)CC3)c(F)cc2c1=O | 0.06 (≈ 0.0784 µM) | 0.125 (≈ 0.163 µM) | < 0.03 | > 16 | 0.06 (≈ 0.0784 µM)
O=C(O)c1cn(C2CC2)c2cc(N3CCN(Cc4cccc(CN5CCN(c6cc7c(cc6F)c(=O)c(C(=O)O)cn7C6CC6)CC5)n4)CC3)c(F)cc2c1=O | < 0.03 | < 0.03 | 0.06 (≈ 0.0783 µM) | 8 (≈ 10.4 µM) | < 0.03
O=C(O)c1cn(C2CC2)c2cc(N3CCN(C/C=C/CN4CCN(c5cc6c(cc5F)c(=O)c(C(=O)O)cn6C5CC5)CC4)CC3)c(F)cc2c1=O | 0.06 (≈ 0.0839 µM) | 0.03 (≈ 0.042 µM) | 0.125 (≈ 0.175 µM) | > 16 | 0.03 (≈ 0.042 µM)
CCn1cc(C(=O)O)c(=O)c2cnc(N3CCN(Cc4ccc(CN5CCN(c6ncc7c(=O)c(C(=O)O)cn(CC)c7n6)CC5)cc4)CC3)nc21 | 0.5 (≈ 0.705 µM) | 4 (≈ 5.64 µM) | 2 (≈ 2.82 µM) | 8 (≈ 11.3 µM) | 0.5 (≈ 0.705 µM)
CCn1cc(C(=O)O)c(=O)c2cc(F)c(N3CCN(C/C=C/CN4CCN(c5cc6c(cc5F)c(=O)c(C(=O)O)cn6CC)CC4)CC3)cc21 | 0.125 (≈ 0.181 µM) | 0.125 (≈ 0.181 µM) | 0.125 (≈ 0.181 µM) | > 16 | 0.25 (≈ 0.362 µM)
O=C(O)c1cn(C2CC2)c2cc(N3CCN(Cc4ccc(-c5ccc(CN6CCN(c7cc8c(cc7F)c(=O)c(C(=O)O)cn8C7CC7)CC6)cc5)cc4)CC3)c(F)cc2c1=O | 8 (≈ 9.51 µM) | 8 (≈ 9.51 µM) |  | > 16 | 4 (≈ 4.76 µM)
CCn1cc(C(=O)O)c(=O)c2cc(F)c(N3CCN(Cc4ccc(CN5CCN(c6cc7c(cc6F)c(=O)c(C(=O)O)cn7C6CC6)CC5)cc4)CC3)cc21 | < 0.03 | 0.06 (≈ 0.0797 µM) |  | 4 (≈ 5.31 µM) | < 0.03
CCn1cc(C(=O)O)c(=O)c2cc(F)c(N3CCN(Cc4ccc(CN5CCN(c6cc7c(cc6F)c(=O)c(C(=O)O)cn7CC)CC5)cc4)CC3)cc21 | 0.06 (≈ 0.081 µM) | 1 (≈ 1.35 µM) | 0.06 (≈ 0.081 µM) | 4 (≈ 5.4 µM) | 0.06 (≈ 0.081 µM)
O=C(O)c1cn(C2CC2)c2cc(N3CCNCC3)c(F)cc2c1=O [CIPROFLOXACIN] | 1 (≈ 3.02 µM) | 8 (≈ 24.1 µM) | 0.5 (≈ 1.51 µM) | > 32 | 
CCn1cc(C(=O)O)c(=O)c2cc(F)c(N3CCNCC3)cc21 [NORFLOXACIN] | 4 (≈ 12.5 µM) | > 16 | 2 (≈ 6.26 µM) | > 16 | 0.5 (≈ 1.57 µM)
CCn1cc(C(=O)O)c(=O)c2cnc(N3CCNCC3)nc21 [PIPEMIDIC ACID] | > 16 | > 16 |  | > 16 | > 16
